# According to ChEMBL document CHEMBL1629486, “Antimicrobial, antitumor and 5α-reductase inhibitor activities of some hydrazonoyl substituted pyrimidinones” (Eur J Med Chem, 2010):
# Columns and labels:
# Type in all cases: functional
# Pseudomonas aeruginosa = assay: Antimicrobial activity against Pseudomonas aeruginosa at 1 to 5 ug/ml by agar well diffusion method
# In short: (§1)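 Agar well diffusion against bacteria and fungi. Inhibition zone is scored beyond the control: ++ 0.6–1.0 cm, + 0.1–0.5 cm, 0 no inhibition.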
# K562 = assay: Growth inhibition of human K562 cells assessed as cell growth at 1 M after 48 hrs by sulforhodamine B assay; set-up: scale not given: the % may be the effect or the level left
# In short: (§2)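 NCI 60-cell screen at a single high dose. Cells are grown in RPMI 1640 with 5% FBS and 2 mM L-glutamine, then plated at 5000–40,000 cells/well and held 24 h at 37 °C in 5% CO2 at 100% humidity. Drug is then added and plates are incubated another 48 h, with SRB staining as read-out. Results are given as growth percent (100 = no inhibition, 0 = no net growth, negative = lethality).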
# MOLT-4 = assay: Growth inhibition of human MOLT4 cells assessed as cell growth at 1 M after 48 hrs by sulforhodamine B assay; set-up: scale not given: the % may be the effect or the level left; in short: as §2
# [1] = Growth inhibition of human […] cells assessed as cell growth at 1 M after 48 hrs by sulforhodamine B assay; set-up: scale not given: the % may be the effect or the level left; in short: as §2
# A549 = assay: Growth inhibition of human A549 cells assessed as cell growth at 1 M after 48 hrs by sulforhodamine B assay; set-up: scale not given: the % may be the effect or the level left; in short: as §2
# EKVX = assay: Growth inhibition of human EKVX cells assessed as cell growth at 1 M after 48 hrs by sulforhodamine B assay; set-up: scale not given: the % may be the effect or the level left; in short: as §2
# NCI-H23 = assay: Growth inhibition of human NCI-H23 cells assessed as cell growth at 1 M after 48 hrs by sulforhodamine B assay; set-up: scale not given: the % may be the effect or the level left; in short: as §2
# NCI-H322M = assay: Growth inhibition of human NCI-H322M cells assessed as cell growth at 1 M after 48 hrs by sulforhodamine B assay; set-up: scale not given: the % may be the effect or the level left; in short: as §2
# HCC 2998 = assay: Growth inhibition of human HCC2998 cells assessed as cell growth at 1 M after 48 hrs by sulforhodamine B assay; set-up: scale not given: the % may be the effect or the level left; in short: as §2
# HCT-116 = assay: Growth inhibition of human HCT116 cells assessed as cell growth at 1 M after 48 hrs by sulforhodamine B assay; set-up: scale not given: the % may be the effect or the level left; in short: as §2
# HCT-15 = assay: Growth inhibition of human HCT15 cells assessed as cell growth at 1 M after 48 hrs by sulforhodamine B assay; set-up: scale not given: the % may be the effect or the level left; in short: as §2
# HT-29 = assay: Growth inhibition of human HT-29 cells assessed as cell growth at 1 M after 48 hrs by sulforhodamine B assay; set-up: scale not given: the % may be the effect or the level left; in short: as §2
# KM12 = assay: Growth inhibition of human KM12 cells assessed as cell growth at 1 M after 48 hrs by sulforhodamine B assay; set-up: scale not given: the % may be the effect or the level left; in short: as §2
# SW-620 = assay: Growth inhibition of human SW620 cells assessed as cell growth at 1 M after 48 hrs by sulforhodamine B assay; set-up: scale not given: the % may be the effect or the level left
# In short: (§3)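 NCI 60-cell panel screen, single dose (1.0 M as printed). Cells grown in RPMI 1640 with 5% fetal bovine serum and 2 mM L-glutamine, seeded at 5000–40,000 cells/well, preincubated 24 h at 37 °C in 5% CO2 at 100% humidity, then exposed to compound for 48 h. Sulforhodamine B staining read-out. Result given as growth percent: 100 = no inhibition, 0 = no net growth, negative = lethality.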
# SF-268 = assay: Growth inhibition of human SF268 cells assessed as cell growth at 1 M after 48 hrs by sulforhodamine B assay; set-up: scale not given: the % may be the effect or the level left; in short: as §3
# SF-539 = assay: Growth inhibition of human SF539 cells assessed as cell growth at 1 M after 48 hrs by sulforhodamine B assay; set-up: scale not given: the % may be the effect or the level left; in short: as §3
# SNB-19 = assay: Growth inhibition of human SNB19 cells assessed as cell growth at 1 M after 48 hrs by sulforhodamine B assay; set-up: scale not given: the % may be the effect or the level left; in short: as §3
# SNB-75 = assay: Growth inhibition of human SNB75 cells assessed as cell growth at 1 M after 48 hrs by sulforhodamine B assay; set-up: scale not given: the % may be the effect or the level left; in short: as §3
# U-251 = assay: Growth inhibition of human U251 cells assessed as cell growth at 1 M after 48 hrs by sulforhodamine B assay; set-up: scale not given: the % may be the effect or the level left; in short: as §3
# M14 = assay: Growth inhibition of human M14 cells assessed as cell growth at 1 M after 48 hrs by sulforhodamine B assay; set-up: scale not given: the % may be the effect or the level left; in short: as §2
# SK-MEL-2 = assay: Growth inhibition of human SK-MEL-2 cells assessed as cell growth at 1 M after 48 hrs by sulforhodamine B assay; set-up: scale not given: the % may be the effect or the level left; in short: as §3
# IGROV-1 = assay: Growth inhibition of human IGROV1 cells assessed as cell growth at 1 M after 48 hrs by sulforhodamine B assay; set-up: scale not given: the % may be the effect or the level left; in short: as §2
# OVCAR-5 = assay: Growth inhibition of human OVCAR5 cells assessed as cell growth at 1 M after 48 hrs by sulforhodamine B assay; set-up: scale not given: the % may be the effect or the level left; in short: as §2
# NCI/ADR-RES = assay: Growth inhibition of human NCI/ADR-RES cells assessed as cell growth at 1 M after 48 hrs by sulforhodamine B assay; set-up: scale not given: the % may be the effect or the level left; in short: as §2
# 786-0 = assay: Growth inhibition of human 786-0 cells assessed as cell growth at 1 M after 48 hrs by sulforhodamine B assay; set-up: scale not given: the % may be the effect or the level left; in short: as §2
# A498 = assay: Growth inhibition of human A498 cells assessed as cell growth at 1 M after 48 hrs by sulforhodamine B assay; set-up: scale not given: the % may be the effect or the level left; in short: as §2
# ACHN = assay: Growth inhibition of human ACHN cells assessed as cell growth at 1 M after 48 hrs by sulforhodamine B assay; set-up: scale not given: the % may be the effect or the level left; in short: as §2
# RXF 393 = assay: Growth inhibition of human RXF393 cells assessed as cell growth at 1 M after 48 hrs by sulforhodamine B assay; set-up: scale not given: the % may be the effect or the level left; in short: as §3
# SN12C = assay: Growth inhibition of human SN12C cells assessed as cell growth at 1 M after 48 hrs by sulforhodamine B assay; set-up: scale not given: the % may be the effect or the level left; in short: as §3
# PC-3 = assay: Growth inhibition of human PC3 cells assessed as cell growth at 1 M after 48 hrs by sulforhodamine B assay; set-up: scale not given: the % may be the effect or the level left; in short: as §2
# DU-145 = assay: Growth inhibition of human DU145 cells assessed as cell growth at 1 M after 48 hrs by sulforhodamine B assay; set-up: scale not given: the % may be the effect or the level left; in short: as §2
# MCF7 = assay: Growth inhibition of human MCF7 cells assessed as cell growth at 1 M after 48 hrs by sulforhodamine B assay; set-up: scale not given: the % may be the effect or the level left; in short: as §2
# BT-549 = assay: Growth inhibition of human BT549 cells assessed as cell growth at 1 M after 48 hrs by sulforhodamine B assay; set-up: scale not given: the % may be the effect or the level left; in short: as §2
# Rattus norvegicus [2] = assay: Effect on circulating testosterone and dihydrotestosterone level in sc dosed Sprague-Dawley rat by radioimmunoassay
# In short: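 Rats were given a range of doses of the 5α-reductase inhibitors. Serum testosterone and DHT were measured by radioimmunoassay with specific antisera, without prior chromatography. Serum (0.5 mL) was extracted with 2 mL peroxide-free diethyl ether by shaking for 60 s. Levels were compared with vehicle-treated controls, and ED50 was derived.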
# Rattus norvegicus [3] = assay: Effect on circulating testosterone and dihydrotestosterone level in sc dosed Sprague-Dawley rat by radioimmunoassay relative to anastrozole
# In short: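 Serum testosterone and DHT were measured by RIA in ether extracts of serum (0.5 mL serum, 2 mL diethyl ether, 60 s shaking), without chromatography, in rats dosed at several levels. Relative potency is the ED50 of anastrozole divided by the ED50 of the test agent, where ED50 is the dose giving 50% of the pharmacological response.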
# Aspergillus fumigatus = assay: Antimicrobial activity against Aspergillus fumigatus at 1 to 5 ug/ml by agar well diffusion method; in short: as §1
# Penicillium italicum = assay: Antimicrobial activity against Penicillium italicum at 1 to 5 ug/ml by agar well diffusion method; in short: as §1
SMILES,diameter of the inhibition zone (DIZ) (Pseudomonas aeruginosa) [cm],Activity (K562) [%],Activity (MOLT-4) [%],Activity [1] [%],Activity (A549) [%],Activity (EKVX) [%],Activity (NCI-H23) [%],Activity (NCI-H322M) [%],Activity (HCC 2998) [%],Activity (HCT-116) [%],Activity (HCT-15) [%],Activity (HT-29) [%],Activity (KM12) [%],Activity (SW-620) [%],Activity (SF-268) [%],Activity (SF-539) [%],Activity (SNB-19) [%],Activity (SNB-75) [%],Activity (U-251) [%],Activity (M14) [%],also measured
CC(=O)c1ccc(N/N=C(\C(=O)c2ccc(Cl)cc2)c2nc(C)cc(=O)[nH]2)cc1,0,87.61,84.16,91.91,94.61,105.04,86.1,100.21,111.21,90.39,96.72,101.59,100.14,98.45,95.91,90.87,95.91,91.94,96.78,88.06,Activity (SK-MEL-2): 99.06%; Activity (IGROV-1): 94.2%; Activity (OVCAR-5): 91.69%; Activity (NCI/ADR-RES): 93.99%; Activity (786-0): 103.17%; Activity (A498): 97.59%; Activity (ACHN): 90.63%; Activity (RXF 393): 94.35%; Activity (SN12C): 95.54%; Activity (PC-3): 90.5%; Activity (DU-145): 95.47%; Activity (MCF7): 89.39%; Activity (BT-549): 99.42%; ED50 (Rattus norvegicus [2]): 0.698 µg/kg; Ratio ED50 (Rattus norvegicus [3]): 1.562; diameter of the inhibition zone (DIZ) (Aspergillus fumigatus): 0 cm; diameter of the inhibition zone (DIZ) (Penicillium italicum): 0 cm
Cc1ccc(N/N=C(\C(=O)c2ccc(Cl)cc2)c2nc(C)cc(=O)[nH]2)cc1,0,91.74,98.62,85.08,100.03,91.46,111.33,106.17,115.84,86.94,110.86,110.66,114.61,93.7,107.28,85.29,103.64,115.66,103.37,82.73,Activity (SK-MEL-2): 95.33%; Activity (IGROV-1): 7.59%; Activity (OVCAR-5): 121.85%; Activity (NCI/ADR-RES): 102.57%; Activity (786-0): 82.91%; Activity (A498): 107.77%; Activity (ACHN): 99.08%; Activity (RXF 393): 40.73%; Activity (SN12C): 99.97%; Activity (PC-3): 95.01%; Activity (DU-145): 102.09%; Activity (MCF7): 91.01%; Activity (BT-549): 117.79%; ED50 (Rattus norvegicus [2]): 0.173 µg/kg; Ratio ED50 (Rattus norvegicus [3]): 6.301; diameter of the inhibition zone (DIZ) (Aspergillus fumigatus): 0 cm; diameter of the inhibition zone (DIZ) (Penicillium italicum): 0 cm
Cc1cc(=O)[nH]c(/C(=N/Nc2ccccc2)C(=O)c2ccc(Cl)cc2)n1,0,52.73,39.84,96.57,92.54,103.39,105.18,107.24,109.1,86.88,112.06,105.27,101.95,94.56,117.24,92.33,95.47,128.46,106.82,97.08,Activity (SK-MEL-2): 102.42%; Activity (IGROV-1): 17.65%; Activity (OVCAR-5): 117.08%; Activity (NCI/ADR-RES): 105.88%; Activity (786-0): 82.24%; Activity (A498): 83.96%; Activity (ACHN): 110.63%; Activity (RXF 393): 28.48%; Activity (SN12C): 93.24%; Activity (PC-3): 92.58%; Activity (DU-145): 104.88%; Activity (MCF7): 90.11%; Activity (BT-549): 97.44%; ED50 (Rattus norvegicus [2]): 0.211 µg/kg; Ratio ED50 (Rattus norvegicus [3]): 5.166; diameter of the inhibition zone (DIZ) (Aspergillus fumigatus): 0 cm; diameter of the inhibition zone (DIZ) (Penicillium italicum): 0 cm
